Structures are written as SMILES. Converted amounts (≈) assume the structure as drawn. The source made the active and inactive calls. No cut-off for these calls is given here. Starred links: 1 amine or outer side, 2 acyl side, 3 side chain; linkers in the order of their positions; H or OH if unused. Positions of bridges follow the written chain, without caps; N, C: chain ends. Non-standard residues stand in square brackets, D forms with d. Residues, ends and D or L forms follow the SMILES beside them. *: point of attachment. pTerphenylCO(4''-OnC5H11) = CCCCCOc1ccc(-c2ccc(-c3ccc(C(=O)*)cc3)cc2)cc1; Orn(4R-OH,5R-OH) = O=C([C@H](C[C@@H](O)[C@@H](O)N[*:3])N[*:1])[*:2]; hTyr(3S-OH,4S-OH) = N[C@H](C(=O)O)[C@H](O)[C@@H](O)c1ccc(O)cc1; Pro(3S-OH,4S-Me) = C[C@H]1CN[C@H](C(=O)O)[C@H]1O; Hyp = O=C(O)[C@@H]1C[C@@H](O)CN1

Test [1] has as its system Candida albicans. The test can be described thus: Antifungal activity against Candida albicans isolate 1 assessed as cell wall damage at MIC by Transmission electron microscopy. Type of test: functional, organism-based. The method in brief: (§1)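 Cells recovered 8 h after a 1-h drug exposure were grown on SDA for 24 h at 35°C. Colonies fixed at 4°C in 0.1 M cacodylate (pH 7.2) with 2% glutaraldehyde and 2% paraformaldehyde, ethanol-dehydrated and embedded in Lowicryl K4M. Thin sections examined by transmission EM.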

Test [2] concerns Candida albicans. In words: Fungicidal activity against Candida albicans ATCC 90028 assessed as log reduction in bacterial count at 4 times MIC after drug exposure for 1 hr followed by washout measured after 48 hrs in the absence of drug by PAFE study. Type of test: functional. In a few lines: (§2)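 Starting inoculum ~1 x 10^5 to 5 x 10^5 CFU/ml in MOPS-buffered RPMI 1640 (pH 7.0) with drug at multiples of the CLSI M27-A3 MIC. After 1 h at 35°C, cells washed and centrifuged three times at 1,400 x g for 10 min, then resuspended in warm drug-free RPMI. Shaken at 35°C and plated on SDA at 0–48 h; CFU counted after 48 h. Run twice per isolate; means.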

Test [3] deals with Candida parapsilosis. The test can be described thus: Antifungal activity against Candida parapsilosis isolate 1 by CLSI M27-A3 broth microdilution method. The class given is functional. The following applies: Lodderomyces parapsilosis. In a few lines: (§3)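 CLSI M27-A3 broth microdilution in RPMI 1640 buffered to pH 7.0 with MOPS. Starting inoculum 0.5 x 10^3 to 2.5 x 10^3 cells/ml, incubated at 35°C. MIC read as the lowest concentration giving >50% growth reduction versus control. Each isolate tested on at least three occasions.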
For orientation: Broth dilution looks for growth in wells or tubes with falling amounts of substance.

The subject of test [4] is Nakaseomyces glabratus. In words: Increase in susceptibility to calcofluor white in Candida glabrata isolate 3 assessed as cell wall damage at 16 times MIC after 1 hr relative to control. Type of test: functional, organism-based. The method in brief: (§4)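 Cells recovered 8 h after a 1-h drug exposure were grown to exponential phase in YPD with 1% glucose and adjusted to OD599 0.1. Undiluted and 10-fold serially diluted cultures were spotted onto YPD plates containing calcofluor white, then incubated at 30°C for 72 h. Growth compared with no-drug control cells; triplicate.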

For test [5], the system named is Nakaseomyces glabratus. In words: Increase in susceptibility to SDS in Candida glabrata isolate 3 assessed as cell wall damage at 4 times MIC after 1 hr relative to control. Type of test: functional, organism-based. In a few lines:
(§5)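 Cells recovered 8 h after a 1-h drug exposure were grown in YPD with 1% glucose to exponential phase and adjusted to OD599 0.1. Undiluted culture and 10-fold serial dilutions were spotted onto YPD plates containing SDS (0.01 to 0.04%), then incubated 72 h at 30°C. Growth compared with unexposed control cells; triplicate.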

Test [6] concerns Pichia kudriavzevii. In words: Antifungal activity against Candida krusei isolate 1 assessed as cell wall damage at MIC by Transmission electron microscopy. Type of test: functional, organism-based. The method in brief:
as §1

Test [7] deals with Candida parapsilosis. The test can be described thus: Fungicidal activity against Candida parapsilosis isolate A assessed as log reduction in bacterial count at 4 times MIC after 48 hrs by time-kill analysis. The class given is functional. The following applies: Lodderomyces parapsilosis. In a few lines: (§6)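 Isolates subcultured twice on SDA, then suspended to 0.5 McFarland and diluted into RPMI 1640 (MOPS, pH 7.0) with or without anidulafungin, giving about 1 x 10^5 to 5 x 10^5 CFU/ml. Tubes were shaken at 35°C. Samples were taken at 0, 2, 4, 8, 12, 24 and 48 h, serially diluted 10-fold, plated on SDA, and CFU counted after 48 h at 35°C. Each isolate was run twice; mean values.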

Test [8] deals with Candida albicans. The test can be described thus: Fungicidal activity against Candida albicans isolate 2 assessed as log reduction in bacterial count at 4 times MIC after drug exposure for 1 hr followed by washout measured after 48 hrs in the absence of drug by PAFE study. The class given is functional. In a few lines: as §2
In test [9] the test system is Candida parapsilosis. In words: Increase in susceptibility to calcofluor white in Candida parapsilosis isolate 1 assessed as cell wall damage at 4 times MIC after 1 hr relative to control. The class given is functional, organism-based. In a few lines:
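Candida given a 1-h anidulafungin pulse in MOPS-buffered RPMI 1640 (pH 7.0) at 35°C, washed three times by centrifugation, and regrown drug-free. Cells collected 8 h later, grown in YPD with 1% glucose to exponential phase, and set to OD599 0.1. Undiluted culture and 10-fold dilutions (4 µl) spotted on YPD plates with calcofluor white, then 30°C for 72 h. Triplicate; compared with no-drug cells.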

The subject of test [10] is Nakaseomyces glabratus. The test can be described thus: Increase in susceptibility to calcofluor white in Candida glabrata isolate 1 assessed as cell wall damage at 16 times MIC after 1 hr relative to control. Type of test: functional, organism-based. The method in brief: as §4
Test [11] deals with Candida albicans. The test can be described thus: Fungicidal activity against Candida albicans isolate 2 assessed as log reduction in bacterial count at 16 times MIC after 48 hrs by time-kill analysis. The following applies: isolate 2, 48 h. The class given is functional. In a few lines:
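Isolates subcultured twice on SDA, suspended to 0.5 McFarland, giving ~1 x 10^5 to 5 x 10^5 CFU/ml in MOPS-buffered RPMI 1640 (pH 7.0) with or without drug at multiples of MIC (MIC by CLSI M27-A3). Tubes shaken at 35°C with continuous drug. Sampled at 0–48 h, diluted 10-fold and plated on SDA; CFU counted after 48 h at 35°C. Run twice per isolate; means.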

Test [12] deals with Nakaseomyces glabratus. In words: Antifungal activity against Candida glabrata isolate 2 by CLSI M27-A3 broth microdilution method. The class given is functional. The method in brief: as §3
The subject of test [13] is Nakaseomyces glabratus. The test can be described thus: Antifungal activity against Candida glabrata isolate 3 by CLSI M27-A3 broth microdilution method. Type of test: functional. The method in brief:
as §3

Test [14] relates to Pichia kudriavzevii. In words: Increase in susceptibility to SDS in Candida krusei isolate ATCC 6258 assessed as cell wall damage at MIC after 1 hr relative to control. Type of test: functional, organism-based. The method in brief:
as §5

Test [15] relates to Nakaseomyces glabratus. The test can be described thus: Increase in susceptibility to SDS in Candida glabrata isolate 3 assessed as cell wall damage at MIC after 1 hr relative to control. The class given is functional, organism-based. The method in brief: as §5
Test [16] relates to Pichia kudriavzevii. In words: Antifungal activity against Candida krusei isolate ATCC 6258 assessed as time period for bacterial growth inhibition at 16 times MIC after 1 hr drug exposure. The class given is functional. The method in brief:
(§7)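 Inoculum of about 1 x 10^5 to 5 x 10^5 CFU/ml in MOPS-buffered RPMI (pH 7.0), shaken at 35°C and exposed to drug for 1 h. Cells then washed and centrifuged three times and resuspended in drug-free warm RPMI. Samples plated on SDA at 0, 2, 4, 8, 12, 24 and 48 h, with CFU counted after 48 h at 35°C. Run twice per isolate; values are means.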

Test [17] concerns Candida parapsilosis. In words: Fungicidal activity against Candida parapsilosis isolate S assessed as log reduction in bacterial count at 16 times MIC after 48 hrs by time-kill analysis. Type of test: functional. The following applies: Lodderomyces parapsilosis. In a few lines: as §6
Test [18] has as its system Candida parapsilosis. The test can be described thus: Antifungal activity against Candida parapsilosis isolate A assessed as time period for bacterial growth inhibition at 4 times MIC after 1 hr drug exposure. Type of test: functional. The method in brief: as §7
Test [19] relates to Nakaseomyces glabratus. The test can be described thus: Increase in susceptibility to SDS in Candida glabrata isolate 1 assessed as cell wall damage at MIC after 1 hr relative to control. Type of test: functional, organism-based. The method in brief: as §5
Test [20] relates to Candida parapsilosis. In words: Antifungal activity against Candida parapsilosis isolate A assessed as cell wall damage at 4 times MIC by Transmission electron microscopy. The class given is functional, organism-based. In a few lines: as §1
Test [21] concerns Candida albicans. In words: Inhibition of Candida albicans isolate 1 adherence to human buccal epithelial cells at 4 times MIC after 1 hr by adherence assay relative to control. The class given is functional, Epithelial cell. In a few lines: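 Candida collected 8 h after a 1-h 4x MIC pulse and washout were grown on SDA for 24 h at 35°C. Buccal epithelial cells were pooled from three donors and washed in PBS. Cells (1 x 10^5/ml) were mixed 1:1 by volume with Candida (1 x 10^6/ml) and shaken 1 h at 37°C. Mixtures were filtered, washed, and Gram-stained, and Candida were counted per 100 epithelial cells. Run in duplicate on ≥2 occasions; Student's t test against unexposed controls.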

On to `CCCCCOc1ccc(-c2ccc(-c3ccc(C(=O)N[C@H]4C[C@@H](O)[C@@H](O)NC(=O)[C@@H]5[C@@H](O)[C@@H](C)CN5C(=O)[C@H]([C@@H](C)O)NC(=O)[C@H]([C@H](O)[C@@H](O)c5ccc(O)cc5)NC(=O)[C@@H]5C[C@@H](O)CN5C(=O)[C@H]([C@@H](C)O)NC4=O)cc3)cc2)cc1` [ANIDULAFUNGIN] ({pTerphenylCO(4''-OnC5H11)}-[Orn(4R-OH,5R-OH)]T[Hyp][hTyr(3S-OH,4S-OH)]T[Pro(3S-OH,4S-Me)]; lactam 1-C), for which the result in test [1], in test [4], in [5], in test [6], in test [9] and in test [10] was Active. Besides, the outcome in test [14], in test [15], in [19] and in [20] was Active. The log reduction turned out to be 1.89 in [2]; 3.19 log CFU/ml in test [7]; 1.24 in [8]; 2.86 log CFU/ml in [11]; 3.11 log CFU/ml in test [17]. Also, the MIC in test [3] was found to be 2 µg/mL (≈ 1.75 µM); in test [12] it was 0.03 µg/mL (≈ 0.0263 µM); in test [13] it was 0.03 µg/mL (≈ 0.0263 µM). Also, the Time in test [16] and in test [18] was 8 h throughout. Besides, the “inhibition (INH)” value in [21] was 58%.

As usually defined, the MIC is the lowest concentration found to suppress growth. Low values mean greater potency, high ones weaker potency.

The record behind these values is ChEMBL document CHEMBL1671655, “Anidulafungin is fungicidal and exerts a variety of postantifungal effects against Candida albicans, C. glabrata, C. parapsilosis, and C. krusei isolates” (2009).
